Activity calls are given as the source filed them. No cut-off for these calls is given here.

The source of these data is ChEMBL document CHEMBL1944515 (J Med Chem, 2012).

For assay [1], the system named is HeLa. As to the kind of experiment: Cytotoxicity against human HeLa cells after 72 hrs by MTT assay. The format is functional, cell-based. Background: Tetrazolium dyes change colour on reduction, which living cells bring about.
The next assay deals with HL-60. The assay can be described thus: Cytotoxicity against human HL60 cells after 72 hrs by MTT assay. The settings on record: HL-60, 72 h. The format is functional, cell-based.
Assay [2] can be described thus: Inhibition of bovine tubulin polymerisation after 20 mins by turbidimetric analysis. On the set-up: species or system Bos taurus. The method, boiled down:
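Bovine brain tubulin at 10 μM was preincubated with varying compound concentrations in glutamate buffer at 30 °C, cooled to 0 °C, and 0.4 mM GTP added. Samples were warmed to 30 °C and assembly followed by turbidity at 350 nm.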

In another assay the test system is LoVo. As to the kind of experiment: Cytotoxicity against human LoVo cells after 72 hrs by MTT assay. Type of assay: functional, cell-based. The gist of the method: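 Cells seeded at 8 × 10^3 per well and left 18 h at 37 °C, 5% CO2, then given fresh medium with compound at a range of concentrations for 72 h; DMSO at most 0.25% final. Viability read by MTT relative to 0.25% DMSO-treated cells. […] LoVoDoxo kept in Ham's F12 with 0.1 μg/mL doxorubicin; A549-T12 kept in DMEM with 12 nM paclitaxel.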

The test system of the next assay is CCRF-CEM. The assay can be described thus: Resistance ratio of IC50 for human CEM/VBL100 cells to IC50 for human CEM cells. The format is functional.
The subject of a further assay is A549. The assay can be described thus: Resistance ratio of IC50 for human A549-T12 cells to IC50 for human A549 cells. Type of assay: functional.
The test system of assay [3] is HeLa. As to the kind of experiment: Induction of cell cycle arrest in human HeLa cells assessed as increase in G2/M phase cells after 24 hrs by flow cytometry. Type of assay: functional, cell-based. The gist of the method: (§1)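 5 × 10^5 exponentially growing HeLa cells were treated with 15–250 nM for 24 h, fixed in ice-cold 70% ethanol, then treated with lysis buffer containing RNase A and 0.1% Triton X-100. PI staining of DNA content, read by flow cytometry. Mean ± SEM of three independent experiments.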

Assay [4] has as its system HeLa. As to the kind of experiment: Induction of cell cycle arrest in human HeLa cells assessed as increase in G2/M phase cells at 30 nM after 24 hrs by flow cytometry. The format is functional, cell-based. The method, boiled down:
as §1

Assay [5] concerns HeLa. As to the kind of experiment: Induction of cell cycle arrest in human HeLa cells assessed as G2/M phase cells at 60 nM after 24 hrs by flow cytometry. The format is functional. The method, boiled down:
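Exponentially growing HeLa cells (5 × 10^5) were treated 24 h at 15–250 nM. Cells were fixed in ice-cold 70% ethanol, lysed with RNase A/0.1% Triton X-100 buffer and stained with propidium iodide. DNA content was measured by flow cytometry to score G2/M fraction. Mean ± SEM of three independent experiments.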
In general terms: In flow cytometry, cells or beads pass a laser one at a time.

The subject of assay [6] is HeLa. The assay can be described thus: Induction of cell cycle arrest in human HeLa cells assessed as decrease in S phase cells at 15 to 250 nM after 24 hrs by flow cytometry. The format is functional, cell-based. The gist of the method:
as §1

Assay [7] relates to HeLa. As to the kind of experiment: Induction of cell cycle arrest in human HeLa cells assessed as increase in cyclin B1 expression at 50 to 100 nM after 24 to 48 hrs by Western blot analysis. The format is functional, cell-based. The method, boiled down:
(§2)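 HeLa cells were treated for 24 or 48 h, washed in ice-cold PBS and lysed on ice for 30 min; lysates were spun at 15000g, 4 °C. 20 μg protein per lane on SDS-PAGE (7.5–15%), then PVDF. Blocked overnight at 4 °C, primary antibodies 2 h at room temperature, peroxidase secondary 60 min, ECL detection. Blots were reprobed for β-actin as loading control.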
(In general: Immunoblotting shows a protein as a band on a membrane.)

Assay [8] has as its system HeLa. As to the kind of experiment: Induction of apoptosis in human HeLa cells assessed as viable cells at 100 nM after 48 hrs by FITC conjugated annexin-V/PI staining-based flow cytometry (reference value: 86.7%). The format is functional. The following applies: read-out: Activity. The gist of the method:
(§3)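 Flow cytometry of HeLa cells after 24 or 48 h exposure, double-stained with annexin-V-FITC and propidium iodide. Excitation at 488 nm, emission at 525 nm (FITC) and 585 nm (PI). Quadrants scored as live, early apoptotic, late apoptotic or necrotic cells.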

The subject of assay [9] is HeLa. The assay can be described thus: Induction of apoptosis in human HeLa cells assessed as late apoptotic cells at 100 nM after 48 hrs by FITC conjugated annexin-V/PI staining-based flow cytometry (reference value: 2.9%). Type of assay: functional.
Assay [10] deals with HeLa. As to the kind of experiment: Induction of apoptosis in human HeLa cells assessed as increase in annexin-V positive apoptotic cells after 24 to 48 hrs by FITC conjugated annexin-V/PI staining-based flow cytometry. Type of assay: functional, cell-based. The method, boiled down: as §3
Assay [11] deals with HeLa. The assay can be described thus: Induction of apoptosis in human HeLa cells assessed as increase in annexin-V positive apoptotic cells at 50 to 100 nM by FITC conjugated annexin-V/PI staining-based flow cytometry. Type of assay: functional, cell-based. The settings on record: TDE = time-dependent effect. The gist of the method:
as §3

Assay [12] deals with HeLa. As to the kind of experiment: Induction of mitochondrial depolarization in human HeLa cells after 24 to 48 hrs by JC1-based fluorescent staining. Type of assay: functional, cell-based. The method, boiled down:
(§4)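 Mitochondrial membrane potential in HeLa cells after 24 or 48 h incubation, measured with the JC-1 dye by flow cytometry. Aggregates read as red (590 nm) and monomers as 530 nm; output is the percentage of depolarized cells. Mean ± SEM of three independent experiments.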

Assay [13] concerns HeLa. As to the kind of experiment: Induction of mitochondrial depolarization in human HeLa cells at 50 to 100 nM by JC1-based fluorescent staining. The format is functional, cell-based. The following applies: TDE = time-dependent effect. The method, boiled down: as §4
Assay [14] relates to HeLa. As to the kind of experiment: Induction of ROS production in human HeLa cells at 50 to 100 nM after 24 to 48 hrs by H2-DCFDA staining-based flow cytometry. Type of assay: functional, cell-based. The gist of the method: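 HeLa cells were exposed for 24 or 48 h, then stained with hydroethidine or H2-DCFDA for ROS and read by flow cytometry. DMSO ≤0.25%. Mean ± SEM of three independent experiments.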

For assay [15], the system named is HeLa. As to the kind of experiment: Induction of apoptosis in human HeLa cells assessed as decrease in XIAP protein expression at 50 to 100 nM after 24 to 48 hrs by Western blot analysis. Type of assay: functional, cell-based. The method, boiled down:
as §2

The test system of assay [16] is HeLa. As to the kind of experiment: Induction of apoptosis in human HeLa cells assessed as decrease in Bcl2 protein level at 50 to 100 nM after 48 hrs by Western blot analysis. The format is functional, cell-based. The method, boiled down: as §2
In assay [17] the target is T1, M-phase inducer phosphatase 3 (Homo sapiens) (UniProt P30307).
T1 sequence (whole entry): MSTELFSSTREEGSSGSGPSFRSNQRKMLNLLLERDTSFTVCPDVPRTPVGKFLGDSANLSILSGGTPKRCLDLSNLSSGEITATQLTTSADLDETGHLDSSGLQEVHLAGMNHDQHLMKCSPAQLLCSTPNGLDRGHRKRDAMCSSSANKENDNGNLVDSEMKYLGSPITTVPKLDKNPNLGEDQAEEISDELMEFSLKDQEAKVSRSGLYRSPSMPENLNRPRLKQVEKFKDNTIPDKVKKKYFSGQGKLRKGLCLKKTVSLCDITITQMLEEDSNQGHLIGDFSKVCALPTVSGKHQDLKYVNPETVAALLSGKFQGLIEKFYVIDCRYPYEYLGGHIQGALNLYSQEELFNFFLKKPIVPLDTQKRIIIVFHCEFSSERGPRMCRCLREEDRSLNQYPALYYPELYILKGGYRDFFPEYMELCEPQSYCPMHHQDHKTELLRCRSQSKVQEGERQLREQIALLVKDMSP
As to the kind of experiment: Induction of cdc25c phosphorylation in human HeLa cells at 50 to 100 nM after 24 hrs by Western blot analysis.

In assay [18] the target is T1, M-phase inducer phosphatase 3 (Homo sapiens). As to the kind of experiment: Induction of cdc2 (Tyr15) dephosphorylation in human HeLa cells at 50 to 100 nM after 24 hrs by Western blot analysis.

Take `CCOc1ccc(-c2nnnn2-c2cc(OC)c(OC)c(OC)c2)cc1`: the IC50 (usually the concentration at which inhibition is half-maximal) in the assay with HeLa [1] was determined as 1.9 nM; in the assay on HL-60, 1.3 nM; in assay [2], 1100 nM; with LoVo, 1.1 nM. In addition, the results for the “Ratio IC50” value in the assay on CCRF-CEM and in the assay on A549 were 0.2 and 1, respectively. The Activity entry in the assay on HeLa [3] was “Dose-dependent effect”; with HeLa [5], over 80%; in the assay with HeLa [9] it was 27.7%; in the assay with HeLa [10], “Dose-dependent effect”; in the assay with HeLa [11] it was “tde”; in the assay with HeLa [12], “Dose-dependent effect”. The Activity entry in the assay on HeLa [13] was “tde”. Moreover, the outcome in the assay with HeLa [4], with HeLa [6], with HeLa [7], in the assay on HeLa [14], with HeLa [15] and with HeLa [16] was Active. In addition, the viability at 0.1 µM with HeLa [8] stood at 36.1%. For the same molecule, the induction result in [17] and in assay [18] was “Active” in each case.
